Where two headings read alike, the source gives them in different places.
Columns and labels:
[1] = target: sea urchin NAADP receptor; details: sea urchin egg homogenates, cited from earlier work
SKBR3 cells = experiment: Microinjection of SKBR3 cells with GCaMP6M confocal Ca2+ imaging; format: cell-based, human; details: for EC50 of fold-change in the intensity of the Ca2+ signal: SKBR3 cells transfected with TPC2 and GCaMP6M, concentration in the micropipette
[2] = tested on: sea urchin NAADP receptor; experiment: Ca2+ release from sea urchin egg homogenates; format: biochemical, Strongylocentrotus purpuratus
Summary of the method: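 Ca2+ release measured in Strongylocentrotus purpuratus egg homogenate after adding test compound.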

[3] = target: sea urchin NAADP receptor; experiment: Competition-binding assay with [32P]-NAADP in sea urchin egg extracts; parameters: species or system Strongylocentrotus purpuratus; details: read-out: IC50 competition with [32P]-NAADP
[4] = target: T1, 23 kDa NAADP binding protein(s) (Homo sapiens, UniProt Q9H910); details: Jurkat cell extracts, 23 kDa band
T1 sequence (Q9H910 1-190): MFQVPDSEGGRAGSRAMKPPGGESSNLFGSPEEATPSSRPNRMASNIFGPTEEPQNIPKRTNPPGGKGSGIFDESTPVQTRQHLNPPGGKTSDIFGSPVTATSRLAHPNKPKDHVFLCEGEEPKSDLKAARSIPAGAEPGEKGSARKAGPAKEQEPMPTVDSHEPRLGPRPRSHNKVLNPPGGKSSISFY

[5] = Solubility in buffered water; format: physicochemical
U2OS cells = details: cited from earlier work
[6] = target: sea urchin NAADP receptor; format: biochemical, Strongylocentrotus purpuratus; details: read-out: IC50 for desensitization; data not shown
ascidian oocytes = details: read-out: EC50 of Ca2+ mobilization; cited from earlier work

5-(3-(t-Boc-amino)-propyl)-NAADP [compound 3]
EC50 (agonist) ([1]; previously synthesized and tested): micromolar range

5-[3-(3-Azido-5-(azidomethyl)benzamido)propyl]-NAADP [AIOC-NAADP]
EC50 of fold-change in the intensity of the Ca2+ signal (SKBR3 cells): 173 nM | Potency relative to 9 (SKBR3 cells; microinjection into cultured human cells, 9 data ref 56): approximately 10 fold | Calcium released, % of the amount of calcium released by 10 μM NAADP ([2]; at 1 mM): 18% | Release of Ca2+ from sea urchin egg homogenates ([2]; concentrations less than 100 μM): did not elicit release | IC50 [3]: 6000 nM

NC(=O)c1ccc[n+]([C@H]2O[C@@H](COP(=O)([O-])OP(=O)(O)OC[C@H]3O[C@@H](n4cnc5c(N)ncnc54)[C@H](OP(=O)(O)O)[C@@H]3O)[C@H](O)[C@@H]2O)c1 [NADP]
Fold higher concentrations required for similar protection compared with NAADP [4]: 40 fold

[N-]=[N+]=NCc1cc(N=[N+]=[N-])cc(C(=O)NCCCc2cncc(C(=O)O)c2)c1 [compound 4, 5-(3-(3-Azido-5-(azidomethyl)benzamido)propyl) nicotinic acid]
Solubility ([5]; buffered water at pH 4.5): low solubility | Solubility ([5]; higher pH (pH ≥ 5)): completely soluble

C#Cc1nc2c(N)ncnc2n1C1OC(COP(=O)(O)OP(=O)(O)OC[C@H]2O[C@@H]([n+]3cc(N=[N+]=[N-])cc(C(=O)[O-])c3)[C@H](O)[C@@H]2O)C(O)C1OP(=O)(O)O (some centres unmarked) [compound 9, 5-azido-8-ethynyl-NAADP]
Activity when microinjected into cultured human U2OS cells (U2OS cells): active at low concentration

nicotinic acid adenine dinucleotide phosphate [NAADP]
EC50 of fold-change in the intensity of the Ca2+ signal (SKBR3 cells): 22 nM | IC50 [6]: 0.3 nM | EC50 ([1]; read-out: EC50 of Ca2+ mobilization): 10 to 50 nM | EC50 (ascidian oocytes): 10 to 50 nM
